Measurements taken from ChEMBL document CHEMBL1156059, “Thienopyrimidine-based P2Y12 platelet aggregation inhibitors” (Bioorg Med Chem Lett, 2009).
pIC50, pKi: −log10 of the molar value.

Legend:
P2Y purinoceptor 12 [1] = biological target: T1, P2Y purinoceptor 12 (Homo sapiens, UniProt Q9H244); assay: Binding affinity to human recombinant P2Y12 receptor expressed on CHO cell membrane; format: cell membranes
In short: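 Competition binding against 33P 2-MeSADP (added as a 1 nM solution) on membranes from CHO cells transfected with recombinant human P2Y12. Membranes were used at 10, 1 or 0.3 µg/well depending on method. Buffer contained 0.02% BSA, ascorbic acid and protease inhibitors. Cold 2-MeSADP (1.5 µM solution) served as control. Compounds were run as a seven-point threefold series from 10 µM, in triplicate. Plates were incubated 1 h at room temperature, then GF/B filtered and scintillation counted.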

Homo sapiens = species on record: Homo sapiens; assay: Ratio of Ki for human recombinant P2Y12 in presence of HSA and AGP to Ki for human recombinant P2Y12
In short: (§1)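 Same 33P 2-MeSADP filtration binding on recombinant human P2Y12 CHO membranes (1 or 0.3 µg/well), room temperature, 1 h. Membranes were prepared with 5X HSA (1.75%) and 5X AGP (0.075%). Compounds were run as a seven-point threefold series from 10 µM, in triplicate. Fold shift is the Ki with added protein divided by the Ki without protein.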

P2Y purinoceptor 12 [2] = biological target: T1, P2Y purinoceptor 12; assay: Binding affinity to human recombinant P2Y12 receptor expressed in CHO cell membrane in presence of HSA and human AGP; format: cell membranes; in short: as §1
[3] = Antiplatelet aggregatory activity in human platelet rich plasma assessed as inhibition of ADP-induced platelet aggregation; format: functional
In short: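 Human PRP was obtained by centrifuging whole blood at 200g for 15 min at room temperature, then adjusted to 300,000 platelets/µL with autologous platelet-poor plasma (2380g spin). Stirred PRP was mixed with compound, and aggregation was started with 20 µM ADP. Aggregation was read as the increase in light transmittance on a microplate spectrophotometer. Each concentration was run in duplicate.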

T1 sequence (Q9H244 whole entry): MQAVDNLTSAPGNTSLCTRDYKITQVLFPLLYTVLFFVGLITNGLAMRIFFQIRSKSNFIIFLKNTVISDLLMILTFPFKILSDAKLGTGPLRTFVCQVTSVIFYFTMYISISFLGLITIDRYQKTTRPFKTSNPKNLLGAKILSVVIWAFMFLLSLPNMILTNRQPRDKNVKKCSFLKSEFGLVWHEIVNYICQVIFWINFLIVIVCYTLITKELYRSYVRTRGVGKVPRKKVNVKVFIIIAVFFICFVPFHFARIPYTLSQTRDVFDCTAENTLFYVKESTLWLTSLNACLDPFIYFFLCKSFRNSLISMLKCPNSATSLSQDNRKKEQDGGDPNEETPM

Row | pKi (P2Y purinoceptor 12 [1]) | Ratio Ki (Homo sapiens) | pKi (P2Y purinoceptor 12 [2]) | pIC50 [3] | Structure (SMILES)
1 | 6.08 | 2 | 5.74 | < 4.00 | CCc1cc2c(N3CCN(C(=O)c4ccc(-c5ccccc5)cc4)CC3)nc(N3CCN(C(=O)C(F)(F)F)CC3)nc2s1
2 | – | 3.3 | 8.00 | 5.30 | CCc1cc2c(N3CCN(C(=O)c4ccc(-c5ccccc5)cc4)CC3)nc(NC(=O)NCCC(=O)O)nc2s1
3 | 7.43 | 4.3 | 6.79 | 4.38 | CCc1cc2c(N3CCN(C(=O)c4ccc(-c5ccccc5)cn4)CC3)nc(NC(=O)NCCC(=O)O)nc2s1
4 | 6.39 | 1 | 6.40 | 4.35 | CCc1cc2c(N3CCN(C(=O)c4ccc(-c5ccccc5)cc4)CC3)nc(N3CCNCC3)nc2s1
5 | 7.51 | 6.5 | 6.69 | 4.14 | CCc1cc2c(N3CCN(C(=O)c4ccc(-c5ccccc5)cc4)CC3)nc(N3CCCC(C(N)=O)C3)nc2s1 (stereo not drawn)
6 | 5.68 | – | – | 5.10 | CCc1cc2c(N3CCN(C(=O)CC(C)C)CC3)ncnc2s1
7 | 7.44 | 1.3 | 7.34 | 5.40 | CCc1cc2c(N3CCN(C(=O)C(C)C)CC3)nc(NC(=O)NCCC(=O)O)nc2s1
8 | 6.75 | 1 | 6.76 | 4.74 | CCc1cc2c(N3CCN(C(=O)CC(F)(F)F)CC3)nc(NC(=O)NCCC(=O)O)nc2s1
9 | 6.72 | 2.3 | 6.35 | 4.41 | CCc1cc2c(N3CCN(C(=O)COc4cccc(OC)c4)CC3)nc(NC(=O)NCCC(=O)O)nc2s1
10 | 7.46 | 7 | 6.62 | 4.43 | CCc1cc2c(N3CCN(C(=O)c4ccc(-c5ccccc5)cc4)CC3)nc(N3CCC(O)C3)nc2s1 (stereo not drawn)
11 | 6.18 | – | – | 4.55 | CCc1cc2c(N3CCN(C(=O)Cc4ccccc4)CC3)ncnc2s1
12 | 6.62 | 1.3 | 6.49 | 4.40 | CCc1cc2c(N3CCN(C(=O)c4ccc(-c5ccccc5)cc4)CC3)nc(N3CCC(N)CC3)nc2s1
13 | – | 15 | 6.91 | 4.24 | CCc1cc2c(N3CCN(C(=O)c4ccc(-c5ccccc5)cc4)CC3)nc(NCCC(=O)O)nc2s1
14 | 7.43 | 4.4 | 6.79 | 4.68 | CCc1cc2c(N3CCN(C(=O)c4ccc(-c5ccccc5)cc4)CC3)nc(NCCO)nc2s1
15 | 6.34 | 0.8 | 6.42 | 4.42 | CCc1cc2c(N3CCN(C(C)=O)CC3)nc(NC(=O)NCCC(=O)O)nc2s1
16 | 7.11 | 5.6 | 6.36 | 4.25 | CCc1cc2c(N3CCN(C(=O)c4ccc(-c5ccccc5)cc4)CC3)nc(NCCCO)nc2s1

Row | pKi (P2Y purinoceptor 12 [1]) | Ratio Ki (Homo sapiens) | pKi (P2Y purinoceptor 12 [2]) | pIC50 [3] | Structure (SMILES)
17 | 6.53 | 1.2 | 6.44 | 4.80 | CCC(=O)N1CCN(c2nc(NC(=O)NCCC(=O)O)nc3sc(CC)cc23)CC1
18 | 7.17 | 2 | 6.85 | 4.47 | CCc1cc2c(N3CCN(C(=O)Cc4ccc(F)c(F)c4)CC3)nc(NC(=O)NCCC(=O)O)nc2s1
19 | 7.72 | 4 | 7.12 | 4.96 | CCc1cc2c(N3CCN(C(=O)c4ccc(-c5ccccc5)cc4)CC3)nc(NC[C@@H](O)CO)nc2s1
20 | 6.27 | 1.1 | 6.23 | 4.60 | CCc1cc2c(N3CCN(C(=O)COc4ccccc4)CC3)nc(NC(=O)NCCC(=O)O)nc2s1
21 | 8.40 | 5 | 7.68 | 5.52 | CCc1cc2c(N3CCN(C(=O)c4ccc(-c5ccccc5)cc4)CC3)nc(N3[C@@H](C(N)=O)CC[C@H]3C(N)=O)nc2s1
22 | 5.52 | – | – | 4.55 | CCc1cc2c(N3CCN(C(=O)CC(F)(F)F)CC3)ncnc2s1
23 | – | – | – | 5.40 | CCc1cc2c(N3CCN(C(=O)CCCCOc4ccccc4)CC3)ncnc2s1
24 | 6.65 | 1 | 6.64 | 4.80 | CCc1cc2c(N3CCN(C(=O)Cc4ccccc4)CC3)nc(NC(=O)NCCC(=O)O)nc2s1
25 | 7.54 | – | – | 5.15 | CCc1cc2c(N3CCN(C(=O)c4ccc(-c5ccccc5)cc4)CC3)ncnc2s1
26 | 7.57 | 11 | 6.53 | 4.52 | CCc1cc2c(N3CCN(C(=O)c4ccc(-c5ccccc5)cc4)CC3)nc(N3CC(O)C3)nc2s1
27 | – | – | – | 4.74 | CCc1cc2c(N3CCN(C(=O)C(F)(F)F)CC3)ncnc2s1
28 | 6.89 | – | – | 5.90 | CCc1cc2c(N3CCN(C(=O)Oc4cccc5ccccc45)CC3)ncnc2s1
29 | 6.67 | 3.7 | 6.11 | 4.07 | CCc1cc2c(N3CCN(C(=O)CCOc4ccccc4)CC3)nc(NC(=O)NCCC(=O)O)nc2s1
30 | 5.36 | – | – | – | CCc1cc2c(N3CCN(C(=O)c4ccccc4)CC3)ncnc2s1
31 | 8.30 | 6 | 7.51 | 5.40 | CCc1cc2c(N3CCN(C(=O)c4ccc(-c5ccccc5)cc4)CC3)nc(N3C[C@@H](O)C[C@H]3C(=O)O)nc2s1
